As usually defined, the IC50 is the midpoint of a concentration-inhibition curve. A high value points to weaker potency in that assay.

Activity calls are given as the source filed them. The calls are words filed in the database; no cut-off is given here. Bounds are passed on as bounds.

Assay [1] concerns HCT-116. In words: Cytotoxicity against p53 deficient human HCT116 cells after 72 hrs by MTT assay. It is filed as cell-based. Particulars: HCT-116, 72 h. The gist of the method:
(§1)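 Monolayer cultures in RPMI 1640 with 10% FBS and 2 mmol/L L-glutamine, 37 °C, 5% CO2, used in exponential growth and checked for mycoplasma by PCR. Cells were seeded in 96-well plates, allowed to attach, then exposed continuously to drug for 72 h. MTT (final 0.5 mg/mL) was added for 4 h at 37 °C, formazan dissolved in DMSO, absorbance read at 570 nm. Triplicate.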

The subject of assay [2] is HT-29. Put plainly: Cytotoxicity against human HT29 cells after 72 hrs by MTT assay. In kind it is cell-based. Particulars: HT-29, 72 h. The gist of the method: as §1
For orientation: Formazan colour is commonly taken as a measure of viable cells.

The test system of assay [3] is MDA-MB-435. Put plainly: Cytotoxicity against human MDA-MB-435 cells after 72 hrs by MTT assay. It is filed as cell-based. As to conditions: MDA-MB-435, 72 h. The gist of the method: as §1
Assay [4] deals with HCT-116. Put plainly: Cytotoxicity against human HCT116 cells expressing p53 gene after 72 hrs by MTT assay. Particulars: HCT-116, 72 h. It is filed as cell-based. The gist of the method:
as §1

Assay [5] relates to LNCaP. Put plainly: Cytotoxicity against human LNCap cells after 72 hrs by MTT assay. In kind it is cell-based. The gist of the method: as §1
For assay [6], the system named is MDA-MB-435. Put plainly: Inhibition of colony formation of human MDA-MB-435 cells at >=1 uM after 24 hrs. In kind it is functional, cell-based. The gist of the method:
(§2)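 Cells were plated at 100 cells/well in 6-well plates and allowed to attach. Serial dilutions were added the next day for 24 h exposure. Cells were then washed in PBS and grown in drug-free medium for 8–10 days until colonies formed. Colonies were fixed in 1% glutaraldehyde for 30 min, stained with 2% crystal violet for 30 min, imaged and counted. Means of at least three independent experiments.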

Assay [7] deals with HCT-116. In words: Inhibition of colony formation of p53 expressing human HCT116 cells at >=1 uM after 24 hrs. It is filed as functional, cell-based. The method, boiled down: as §2
Assay [8] relates to HT-29. Put plainly: Inhibition of colony formation of human HT29 cells at >=1 uM after 24 hrs. It is filed as functional, cell-based. The method, boiled down: as §2
In assay [9] the test system is HCT-116. In words: Inhibition of colony formation of p53 deficient human HCT116 cells at >=1 uM after 24 hrs. In kind it is functional, cell-based. The method, boiled down:
as §2

Assay [10] relates to LNCaP. Put plainly: Inhibition of colony formation of human LNCap cells at >=1 uM after 24 hrs. It is filed as functional, cell-based. The gist of the method:
as §2

Take `COc1ccccc1C(=O)NNc1nc2ccccc2n2cccc12`: the half-maximal inhibitory concentration (IC50) in the assay with HCT-116 [1], in the assay on HT-29 [2], with MDA-MB-435 [3] and with HCT-116 [4] was more than 20 µM throughout.

As to `O=C(NNc1nc2cc(F)ccc2n2cccc12)c1cccs1`, the half-maximal inhibitory concentration (IC50) in the assay with HCT-116 [1], in the assay with HT-29 [2], in the assay on MDA-MB-435 [3] and in the assay on HCT-116 [4] was more than 20 µM each time.

On to `O=C(NNc1nc2cc(F)ccc2n2cccc12)c1ccco1`, for which the IC50 in the assay with HCT-116 [1], with HT-29 [2], in the assay on MDA-MB-435 [3] and with HCT-116 [4] was more than 20 µM throughout.

Regarding `O=C(NNc1nc2cc(F)ccc2n2cccc12)c1ccccc1F`, the IC50 in the assay on HCT-116 [1], in the assay with HT-29 [2], in the assay with MDA-MB-435 [3] and in the assay on HCT-116 [4] was more than 20 µM throughout.

On to `O=C(NNc1nc2ccccc2n2cccc12)c1cc2ccccc2[nH]1`, for which the concentration for half-maximal inhibition (IC50) in the assay on HCT-116 [1], in the assay on HT-29 [2], with MDA-MB-435 [3] and in the assay with HCT-116 [4] was more than 20 µM throughout.

On to `O=C(NNc1nc2ccccc2n2cccc12)C1CSCN1` (centres undefined), for which the IC50 with HCT-116 [1] was 10 µM; in the assay on HT-29 [2], 14 µM; in the assay with MDA-MB-435 [3], more than 20 µM; with HCT-116 [4], 15 µM.

As for `O=C(NNc1nc2ccccc2n2cccc12)c1ccc2cc[nH]c2c1`, the IC50 with HCT-116 [1], with HT-29 [2], in the assay on MDA-MB-435 [3] and in the assay on HCT-116 [4] was more than 20 µM each time.

With `O=C(NNc1nc2cc(F)ccc2n2cccc12)c1cnc2ccccc2n1`, the IC50 stood at 11 µM in the assay on HCT-116 [1], 13 µM with HT-29 [2], 15 µM with MDA-MB-435 [3] and 8 µM with HCT-116 [4].

In the case of `O=C(NNc1nc2cc(F)ccc2n2cccc12)c1ccccn1`, the IC50 in the assay with LNCaP [5] is more than 20 µM; in the assay on HCT-116 [1], more than 20 µM; with HT-29 [2] it was 17 µM; in the assay with MDA-MB-435 [3], more than 20 µM; with HCT-116 [4], more than 20 µM.

Consider `NCCC(=O)NNc1nc2ccccc2n2cccc12`, for which the concentration for half-maximal inhibition (IC50) in the assay with HCT-116 [1], with HT-29 [2], in the assay on MDA-MB-435 [3] and in the assay on HCT-116 [4] was more than 20 µM in each case.

`O=C(NNc1nc2cccc(F)c2n2cccc12)c1cnccn1`: the IC50 with LNCaP [5] turned out to be 0.4 µM; with HCT-116 [1], 0.3 µM; in the assay on HT-29 [2], 0.3 µM; in the assay on MDA-MB-435 [3], 3 µM; in the assay on HCT-116 [4] it was 0.4 µM. Besides, the result in the assay with MDA-MB-435 [6], in the assay on HCT-116 [7], with HT-29 [8], in the assay on HCT-116 [9] and in the assay on LNCaP [10] was Active.

On to `O=C(NNc1nc2cc(F)ccc2n2cccc12)c1cnccn1`, for which the half-inhibitory concentration (IC50) in the assay on LNCaP [5] was found to be 0.4 µM; with HCT-116 [1], 0.9 µM; with HT-29 [2], 0.9 µM; with MDA-MB-435 [3] it was 4 µM; in the assay with HCT-116 [4], 0.6 µM.

On to `O=C(NNc1nc2ccccc2n2cccc12)c1c[nH]c2ccccc12`, for which the IC50 in the assay on HCT-116 [1], in the assay on HT-29 [2], in the assay with MDA-MB-435 [3] and in the assay on HCT-116 [4] was more than 20 µM in each case.

For the molecule `O=C(NNc1nc2cc(F)ccc2n2cccc12)c1cccnc1`, the half-inhibitory concentration (IC50) in the assay with HCT-116 [1], with HT-29 [2], in the assay on MDA-MB-435 [3] and in the assay with HCT-116 [4] was more than 20 µM in each case.

(Values after ChEMBL document CHEMBL1144552, “Synthesis and antitumor activities of a series of novel quinoxalinhydrazides” (Bioorg Med Chem, 2007).)
